# From publication PMC9134932 (CNS Oncology, 2022)
# Several values for one entry are separate records, joined by “and”; a condition that tells them apart may be missing. Equal entries are not always repeated. Where two headings read alike, the source gives them in different places. Marks after values point to notes of the source that are not given here.
# Experiments:
# p-STAT3 (Y705) in PBMCs = assay: Intracellular p-STAT3 staining of patient PBMCs by flow cytometry; type: in vivo, human
# Summary of the method: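 Blood was processed at once because the p-STAT3 signal decays ex vivo. Ficoll-isolated PBMCs (6 × 10^6 in PBS) were fixed in 2% paraformaldehyde (final) for 10 min at 37°C, then permeabilised in ice-cold 90% methanol for 30 min. Staining was PE-anti-p-STAT3 (Y705) for 1 h at RT, in duplicate wells, with duplicate isotype-control wells and one unstained well. Duplicate specimens were run in parallel. Read-out was % p-STAT3+ PBMCs by flow cytometry versus baseline (0 h); paired t-test.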
# [1] = tested on: immune modulatory effects; details: cited from earlier work
# [2] = tested on: recurrent glioblastoma (GBM); assay: Clinical outcome: PFS, OS, MRI response; type: in vivo, human
# Summary of the method: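 Oral dosing as weight-based powder reconstituted into a liquid suspension just before intake, BID on Mon/Wed/Fri for 2 weeks of each 28-day cycle, for up to 12 cycles or until progression. MRI at baseline, then about every 2–3 months, scored by iRANO on FLAIR and post-contrast T1WI. Intention-to-treat population. Kaplan–Meier estimates of PFS and OS, with OS counted from initial diagnosis.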
# [3] = tested on: genetically engineered murine models of gliomas; details: p < 0.01; cited from earlier work
# [4] = tested on: patients with recurrent malignant glioma; assay: Phase I dose escalation; type: in vivo, human
# Summary of the method: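 Dose assignment used accelerated titration, then 3 + 3. Planned levels were 1, 2, 4, 8 and 16 mg/kg, given BID on Mon/Wed/Fri for 2 weeks per 28-day cycle, as an oral suspension. Toxicity was assessed at baseline and before each cycle, graded by CTCAE v4.0. Dose was held for grade II toxicity and cut by 30% or one level for grade III. DSMB approval was required before each cohort change.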
# [5] = no reference given, cited from earlier work
# glioma cancer cells = details: read-out: direct IC50 of glioma cancer cells; cited from earlier work
# PBMCs = assay: Immune monitoring of patient PBMCs; type: in vivo, human; details: for Th1 to Th2 ratio: % CD3+ CD4+ IFN-γ+ divided by % CD3+ CD4+ IL-4+ T cells; for Cytotoxic CD8 to Treg ratio: % CD3+ CD8+ IFN-γ+ divided by % CD3+ CD4+ CD25+ Foxp3+ cells
# Summary of the method: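 PBMCs were taken at C1D1 0 and 4 h, C1D2 0 h, and C1D8 0 and 4 h, then isolated from heparinised blood on Ficoll 1077. Cells were held 4–5 h at 37°C in T cell medium with protein transport inhibitor, Fc-blocked 15 min on ice, and given fixable viability dye 30 min at 4°C. Surface staining, fix/perm and intracellular staining followed, then flow cytometry. Th1:Th2 = %CD3+CD4+IFN-γ+ / %CD3+CD4+IL-4+. CD8:Treg = %CD3+CD8+IFN-γ+ / %CD3+CD4+CD25+FoxP3+.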
# GL261 glioma model = details: cited from earlier work
# [6] = i.v. 40 mg/kg, no reference given, cited from earlier work
# [7] = tested on: established intracerebral melanoma; details: versus 0% of vehicle control mice (p = 0.0076); cited from earlier work
# [8] = PK of WP1066 in human plasma; type: in vivo; details: 1-8 mg/kg oral
# [9] = three weeks after the last administration; range: 0.52-4.0; no reference given; cited from earlier work
# [10] = 1 mg/kg, C1D1 0 h (baseline before first dose)
# [11] = 2 mg/kg, C1D1 0 h (baseline before first dose)
# [12] = 4 mg/kg, C1D1 0 h (baseline before first dose)
# [13] = count in enrolled patient population (n = 8), all dose levels
# [14] = sum over all toxicities, enrolled patient population (n = 8)
# [15] = 8 mg/kg, C1D1 0 h (baseline before first dose)
smiles,measurement,setting,value
C[C@H](NC(=O)/C(C#N)=C/c1cccc(Br)n1)c1ccccc1 [WP1066],% of p-STAT3+ PBMC,p-STAT3 (Y705) in PBMCs; [10],39.9%
same,% of p-STAT3+ PBMC,"p-STAT3 (Y705) in PBMCs; 1 mg/kg, C1D1 4 h",33.4%
same,% of p-STAT3+ PBMC,"p-STAT3 (Y705) in PBMCs; 1 mg/kg, C1D2 0 h",31.8%
same,% of p-STAT3+ PBMC,"p-STAT3 (Y705) in PBMCs; 1 mg/kg, C1D8 0 h",19.3%
same,% of p-STAT3+ PBMC,"p-STAT3 (Y705) in PBMCs; 1 mg/kg, C1D8 4 h",15.7%
same,% of p-STAT3+ PBMC,p-STAT3 (Y705) in PBMCs; [11],38.1%
same,% of p-STAT3+ PBMC,"p-STAT3 (Y705) in PBMCs; 2 mg/kg, C1D1 4 h",33.8%
same,% of p-STAT3+ PBMC,"p-STAT3 (Y705) in PBMCs; 2 mg/kg, C1D2 0 h",31.5%
same,% of p-STAT3+ PBMC,"p-STAT3 (Y705) in PBMCs; 2 mg/kg, C1D8 0 h",27.6%
same,% of p-STAT3+ PBMC,"p-STAT3 (Y705) in PBMCs; 2 mg/kg, C1D8 4 h",34.8%
same,% of p-STAT3+ PBMC,p-STAT3 (Y705) in PBMCs; [12],35.0% and 27.8% and 35.9%
same,% of p-STAT3+ PBMC,"p-STAT3 (Y705) in PBMCs; 4 mg/kg, C1D1 4 h",28.2% and 30.9% and 36.0%
same,% of p-STAT3+ PBMC,"p-STAT3 (Y705) in PBMCs; 4 mg/kg, C1D2 0 h",26.9% and 29.7% and 45.8%
same,% of p-STAT3+ PBMC,"p-STAT3 (Y705) in PBMCs; 4 mg/kg, C1D8 0 h",37.7% and 27.3%
same,% of p-STAT3+ PBMC,"p-STAT3 (Y705) in PBMCs; 4 mg/kg, C1D8 4 h",22.7% and 21.1% and 35.3%
same,lowest dose with p-STAT3 suppression in peripheral blood (PBMCs),"p-STAT3 (Y705) in PBMCs; oral BID, longitudinal administration",1 mg/kg
same,concentration at which immune modulatory effects start,[1],around 0.1 μM
same,6-month PFS (PFS6) rate,[2]; 8 patients,0%
same,longest response duration,[2]; 8 patients,exceeded 3.25 months
same,estimated 1-year OS rate,"[2]; Kaplan-Meier, 8 patients",100%
same,median overall survival (OS),"[2]; from the time of the initial diagnosis, 95% CI: 22.5 months-NA months",25 months
same,Survival weeks,[2]; individual patient at 1 mg/kg,Alive
same,Survival weeks,[2]; individual patient at 2 mg/kg,65 weeks
same,Survival weeks,"[2]; individual patients at 4 mg/kg, 4 mg/kg",108 weeks and 109 weeks and 194 weeks
same,Survival weeks,"[2]; individual patients at 8 mg/kg, 8 mg/kg",115 weeks and 98 weeks and Alive
same,increase in median survival time,[3],55.5%
same,hematological events such as thrombocytopenia or lymphopenia,"[4]; 8 patients, 1-8 mg/kg",no significant hematological events
same,treatment-related deaths,"[4]; 8 patients, 1-8 mg/kg",No treatment-related deaths occurred
same,"patients with the most common adverse event, grade 1 nausea and diarrhea","[4]; 8 patients, all dose levels",50%
same,"Alanine aminotransferase increased, Grade 1",[4]; [13],1
same,"Alanine aminotransferase increased, Grade 2",[4]; [13],1
same,"Cardiac disorders, other-sinus rhythm probable left atrial enlargement, Grade 1",[4]; [13],1
same,"Cholesterol high, Grade 1",[4]; [13],1
same,"Creatinine increase, Grade 1",[4]; [13],1
same,"Diarrhea, Grade 1",[4]; [13],4
same,"Diarrhea, Grade 2",[4]; [13],1
same,"Gastrointestinal disturbance, Grade 1",[4]; [13],1
same,"Heartburn, Grade 1",[4]; [13],1
same,"Lymphocyte count decrease, Grade 1",[4]; [13],1
same,"Lymphocyte count decrease, Grade 2",[4]; [13],3
same,"Lymphocyte count decrease, Grade 3",[4]; [13],0
same,"Lymphocyte count decrease, Grade 4",[4]; [13],0
same,"Lymphocyte count decrease, Grade 5",[4]; [13],0
same,"Nausea, Grade 1",[4]; [13],4
same,"Neutrophil count decreased, Grade 1",[4]; [13],2
same,"Neutrophil count decreased, Grade 2",[4]; [13],0
same,"Neutrophil count decreased, Grade 3",[4]; [13],0
same,"Neutrophil count decreased, Grade 4",[4]; [13],0
same,"Neutrophil count decreased, Grade 5",[4]; [13],0
same,"Platelet count decrease, Grade 1",[4]; [13],1
same,"Platelet count decrease, Grade 2",[4]; [13],0
same,"Platelet count decrease, Grade 3",[4]; [13],0
same,"Platelet count decrease, Grade 4",[4]; [13],0
same,"Platelet count decrease, Grade 5",[4]; [13],0
same,"Vomiting, Grade 1",[4]; [13],1
same,"White blood cell decrease, Grade 1",[4]; [13],3
same,"White blood cell decrease, Grade 2",[4]; [13],1
same,"White blood cell decrease, Grade 3",[4]; [13],0
same,"White blood cell decrease, Grade 4",[4]; [13],0
same,"White blood cell decrease, Grade 5",[4]; [13],0
same,tolerability of the oral formulation,"[4]; dose level 4 (8 mg/kg), all three subjects",oral aversion to the formulation
same,"Total toxicities, Grade 2",[4]; [14],6
same,"Total toxicities, Grade 3",[4]; [14],0
same,"Total toxicities, Grade 4",[4]; [14],0
same,"Total toxicities, Grade 5",[4]; [14],0
same,oral bioavailability,[5]; methylcellulose-based oral nanoparticle formulation,approximately 30%
same,mean peak plasma concentration,[5]; preclinical dose of 40 mg/kg,4.31 µM
same,IC50,glioma cancer cells,2 to 5 µM
same,% IFN-γ+ CD8 T cells,PBMCs; [10],8.3%
same,% of FoxP3 Tregs,PBMCs; [10],6.9%
same,Th1 to Th2 ratio,"PBMCs; 1 mg/kg, C1D1 0 h (baseline)",0.3
same,Cytotoxic CD8 to Treg ratio,"PBMCs; 1 mg/kg, C1D1 0 h (baseline)",1.2
same,% IFN-γ+ CD8 T cells,"PBMCs; 1 mg/kg, C1D8 4 h",45.3%
same,% of FoxP3 Tregs,"PBMCs; 1 mg/kg, C1D8 4 h",3.9%
same,Th1 to Th2 ratio,"PBMCs; 1 mg/kg, C1D8 4 h",1.0
same,Cytotoxic CD8 to Treg ratio,"PBMCs; 1 mg/kg, C1D8 4 h",11.7
same,% IFN-γ+ CD8 T cells,PBMCs; [11],8.8%
same,% of FoxP3 Tregs,PBMCs; [11],8.8%
same,% IFN-γ+ CD8 T cells,"PBMCs; 2 mg/kg, C1D8 4 h",7.0%
same,% of FoxP3 Tregs,"PBMCs; 2 mg/kg, C1D8 4 h",7.6%
same,Th1 to Th2 ratio,"PBMCs; 2 mg/kg, C1D8 4 h",0.5
same,Cytotoxic CD8 to Treg ratio,"PBMCs; 2 mg/kg, C1D8 4 h",0.9
same,% IFN-γ+ CD8 T cells,PBMCs; [12],4.6% and 0.9% and 4.0%
same,% of FoxP3 Tregs,PBMCs; [12],5.3^§ % and 4.9% and 4.0%
same,% of FoxP3 Tregs,"PBMCs; 4 mg/kg, C1D8 4 h",8.4% and 5.9%
same,% IFN-γ+ CD8 T cells,PBMCs; [15],27.4% and 31.7%
same,% of FoxP3 Tregs,PBMCs; [15],3.7% and 2.4% and 6.9%
same,Cytotoxic CD8 to Treg ratio,"PBMCs; 8 mg/kg, C1D1 0 h (baseline)",7.4 and 4.6
same,% IFN-γ+ CD8 T cells,"PBMCs; 8 mg/kg, C1D8 4 h",3.6% and 0.1%
same,% of FoxP3 Tregs,"PBMCs; 8 mg/kg, C1D8 4 h",5.4% and 2.1% and 5.8%
same,Th1 to Th2 ratio,"PBMCs; 8 mg/kg, C1D8 4 h",2.4 and 1.8
same,FoxP3+ Tregs in PBMCs versus baseline,PBMCs; after 172 h of treatment,not significantly altered
same,therapeutic effect in combination with radiation therapy,"GL261 glioma model; GL261 glioma model, lost in immune-incompetent animals",long-term survivors and enhanced median survival time relative to monotherapy
same,therapeutic effect as monotherapy,"GL261 glioma model; preclinical murine studies, 60 mg/kg",failed to demonstrate any therapeutic effect
same,mean concentration within the brain,[6]; at 15 min,162 µM
same,mean concentration within the brain,[6]; at 6 h,6 µM
same,animals surviving long term,[7],80%
same,dose dependence of Cmax,[8],dose dependent increase in the Cmax
same,concentration within orthotopic brain tumors,[9],2.3 µM
